Source: PubChem
INS-1E rescue – rescue of cytokine-induced death in INS-1E beta cells. INS-1E cytokine-induced death, ATP luminescence, 48 h; normalised: neutral wells 0, positive control 100. protection from cytokine-induced ATP loss, % at 10 µM. hit rate 0.1% among 20,000. AID 488910;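 active means mean replicate protection from cytokine-induced ATP loss at least 50% and at least 75% of replicates each reaching 50%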
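Material: INS-1E rat cells; Quantity: 8000 cells/well; Buffer or medium: phenol-red-free RPMI with 5% fetal bovine serum; Probe or stimulus: cytokine cocktail of IFN-γ, TNF-α and IL-1β; Compound dosing: single test concentration per compound, delivered by pin transfer; Incubation: 48 h co-treatment, 10 min post-lysis read; Signal: CellTiter-Glo luminescence.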
A1 apoptosis 2 – A1 inhibition read as caspase activation. MEF A1-2A-BIM cells, caspase-Glo luminescence, 3 h; percent of clofoctol response, DMSO zero. caspase activation, % (no concentration beside the values). 24,000 tested, under 10 active. AID 2465; in the data active means caspase activation above about 5.9%
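Material: mouse embryonic fibroblasts co-expressing A1 and BIM (A1-2A-BIM), primed for A1 dependence / Quantity: 2500 cells/well / Buffer or medium: RPMI-1640 growth medium with 10% FBS / Doses: 50 nL compound per well, pinned / Schedule: 3 h compound exposure at 37 °C / Signal: Caspase-Glo luminescence (DEVD substrate) / Measure: Caspase-3/7 activation, seen as rise in luminescence signal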
T cruzi HTS – blocks T. cruzi growth inside host cells | AID 651903 | intracellular Trypanosoma cruzi in host cells, plate reader | hit rate 4.9% among 22,000 | activity score (inhibition), % at 5.01 µM; in the data active means activity score above about 55%;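 further: parasites and compound incubated about four days before reading; 0% = median of neutral control wells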
Active calls of the source: *; / = not tested or not shown. The full list was thinned out, with hits kept by preference.

SMILES	INS-1E rescue	A1 apoptosis 2	T cruzi HTS
COc1ccc(CN(C)C[C@H]2Oc3ccc(NC(=O)Nc4ccc(C(F)(F)F)cc4)cc3CC(=O)N([C@H](C)CO)C[C@H]2C)cc1	-14	1	74*
COc1ccc(S(=O)(=O)N(C)C[C@@H]2Oc3ncc(-c4cccc(C(F)(F)F)c4)cc3C(=O)N([C@H](C)CO)C[C@@H]2C)cc1	/	-1	46
C[C@H](CO)N1C[C@H](C)[C@H](CN(C)S(=O)(=O)c2ccc(F)cc2)Oc2ncc(C#Cc3cccc(F)c3)cc2C1=O	/	0	65*
C[C@@H]1CN([C@@H](C)CO)C(=O)Cc2cc(NC(=O)Nc3cccc4ccccc34)ccc2O[C@H]1CN(C)Cc1ccc(Cl)c(Cl)c1	/	1	/
COC(=O)CCCCCCC(=O)N/N=C/C=C/c1ccccc1	-3	/	-14
COc1ccc(COC[C@]23N=C4Sc5ccc([N+](=O)[O-])cc5C(=O)N4[C@H](c4ccccc4O2)[C@H]3CO)cc1	/	0	/
C[C@@H]1CN([C@@H](C)CO)C(=O)Cc2cc(NC(=O)C3CC3)ccc2O[C@H]1CN(C)Cc1ccc(-c2ccccc2)cc1	/	0	/
C[C@H](CO)N1C[C@H](C)[C@H](CN(C)Cc2cccc(C(F)(F)F)c2)Oc2ncc(-c3ccc(F)cc3)cc2C1=O	/	/	59*
C[C@@H]1CN([C@@H](C)CO)C(=O)Cc2cc(NC(=O)Cc3ccccc3)ccc2O[C@@H]1CN(C)Cc1ccccc1	0	/	1
Cc1ccc(S(=O)(=O)Nc2ccc3c(c2)C(=O)N([C@@H](C)CO)C[C@H](C)[C@@H](CN(C)Cc2ccc(Cl)c(Cl)c2)O3)cc1	0	/	32
COc1ccc(S(=O)(=O)Nc2ccc3c(c2)CC(=O)N([C@H](C)CO)C[C@@H](C)[C@H](CN(C)Cc2ccc4c(c2)OCO4)O3)cc1	3	/	66*
CC(C)NC(=O)Nc1cccc2c1O[C@H](CN(C)Cc1ccc(C(=O)Nc3ccccc3N)cc1)[C@H](C)CN([C@@H](C)CO)C2=O	28	-1	52
C[C@@H]1CN([C@@H](C)CO)C(=O)CCCn2nncc2CO[C@H]1CN(C)Cc1ccc(-c2ccccc2)cc1	/	/	22
Cc1ccsc1/C=N/NC(=O)c1ccccc1O	-3	/	-15
COc1ccc(NC(=O)Nc2cccc3c2O[C@H](CN(C)Cc2ccc(C(=O)Nc4ccccc4N)cc2)[C@H](C)CN([C@@H](C)CO)C3=O)cc1	2	/	46
O=C(N/N=C/c1ccc(-c2ccccc2)c(F)c1)c1ccccc1O	-21	-9	3
O=C(CCCCCCC(=O)Nc1ccccc1O)N/N=C/c1ccc(-n2ccnc2)cc1	11	0	-1
C[C@H](CO)N1C[C@H](C)[C@H](CN(C)Cc2ccc(C(F)(F)F)cc2)Oc2ccc(NC(=O)Cc3ccccc3)cc2C1=O	/	/	64*
O=C(CCCCCCC(=O)Nc1ccccc1O)N/N=C/c1ccc(S(=O)(=O)O)o1	4	1	-6
C[C@H]1CN([C@@H](C)CO)C(=O)Cc2cc(NS(=O)(=O)c3ccc(Cl)cc3)ccc2O[C@@H]1CN(C)S(=O)(=O)c1cccs1	12	/	-33
C[C@@H]1CN([C@@H](C)CO)C(=O)c2cc(N(C)C)ccc2O[C@@H]1CN(C)Cc1ccc(-c2ccccc2)cc1	-15	/	65*
C[C@@H]1CN([C@@H](C)CO)C(=O)Cc2cc(NC(=O)Nc3ccc(C(F)(F)F)cc3)ccc2O[C@H]1CN(C)Cc1ccc(Cl)c(Cl)c1	/	-1	/
CC1(C)COC(CCC/C=N/NC(=O)c2ccc(C(=O)NO)cc2)OC1	33	0	4
C[C@H](CO)N1C[C@H](C)[C@H](CN(C)Cc2ccc(Cl)c(Cl)c2)Oc2ccc(NS(=O)(=O)c3ccc(Cl)cc3)cc2C1=O	-11	/	20
CC(C)=CCC[C@@H](C)C/C=N/NC(=O)c1ccccn1	-1	-1	4
SMILES	INS-1E rescue	A1 apoptosis 2	T cruzi HTS
C[C@@H]1CN([C@H](C)CO)C(=O)c2cccc(NC(=O)c3cnccn3)c2O[C@@H]1CN(C)Cc1ccc(Cl)c(Cl)c1	-20	0	26
C[C@@H]1CN([C@H](C)CO)C(=O)c2cccc(NC(=O)C3CC3)c2O[C@H]1CN(C)Cc1ccc(Oc2ccccc2)cc1	-56	/	63*
C[C@@H]1CCCCO[C@H](CN(C)C(=O)Nc2ccc(C(F)(F)F)cc2)[C@H](C)CN([C@@H](C)CO)C(=O)c2cc(NC(=O)Nc3ccccc3)ccc2O1	/	0	/
Cc1cccc(CN(C)C[C@@H]2Oc3ncc(-c4ccccc4)cc3C(=O)N([C@H](C)CO)C[C@@H]2C)c1	/	0	29
C[C@H]1CN([C@@H](C)CO)C(=O)Cc2cc(NC(=O)Nc3ccc(C(F)(F)F)cc3)ccc2O[C@@H]1CN(C)Cc1ccc(-c2ccccc2)cc1	-56	/	70*
C[C@H](CO)N1C[C@H](C)[C@H](CN(C)Cc2ccc(Cl)c(Cl)c2)Oc2ccc(NS(=O)(=O)c3ccc(Cl)cc3)cc2CC1=O	-30	/	45
Cc1noc(C)c1S(=O)(=O)N(C)C[C@@H]1OCCCC[C@@H](C)Oc2ccc(NC(=O)Nc3cccc4ccccc34)cc2C(=O)N([C@H](C)CO)C[C@@H]1C	/	0	/
CC(C)(C)/C=N/NC(=O)CCCCCCC(=O)O	-8	/	-8
C[C@@H]1CN([C@H](C)CO)C(=O)Cc2cc(NC(=O)CCCCCC(=O)Nc3ccccc3N)ccc2O[C@@H]1CN(C)Cc1ccc(Cl)c(Cl)c1	-2	/	66*
N#Cc1ccc(/C=N/NC(=O)CCCCCCC(=O)Nc2ccccc2O)cc1	4	-1	-11
COc1ccc(S(=O)(=O)N(C)C[C@@H]2Oc3ccc(NC(=O)Nc4ccc(C(F)(F)F)cc4)cc3CC(=O)N([C@@H](C)CO)C[C@H]2C)cc1	/	0	/
Cc1cc(C(=O)Nc2cccc3c2O[C@@H](CN(C)Cc2ccc(C(=O)Nc4ccccc4N)cc2)[C@@H](C)CN([C@H](C)CO)C3=O)n(C)n1	-15	/	54
C[C@@H]1CN([C@H](C)CO)C(=O)Cc2cc(NC(=O)Nc3ccc(F)cc3)ccc2O[C@H]1CN(C)Cc1ccc(-c2ccccc2)cc1	-72	1	74*
C[C@@H]1CN([C@@H](C)CO)C(=O)Cc2cc(NC(=O)Nc3ccc(F)cc3)ccc2O[C@@H]1CN(C)Cc1ccc(C(=O)Nc2ccccc2N)cc1	-6	/	63*
C[C@@H]1CCCCO[C@H](CN(C)Cc2ccc(Cl)c(Cl)c2)[C@@H](C)CN([C@H](C)CO)C(=O)c2cc(NC(=O)Nc3ccc(F)cc3)ccc2O1	-9	0	86*
O=C(NO)c1ccc(C(=O)N/N=C/Cc2ccccc2)cc1	/	1	/
C[C@H]1CN([C@@H](C)CO)C(=O)Cc2cc(NS(=O)(=O)c3ccc(Cl)cc3)ccc2O[C@@H]1CN(C)Cc1ccncc1	14	0	-27
O=C(NO)c1cccc(C(=O)N/N=C/c2cccc(Br)c2)c1	-9	0	1
C[C@@H]1CN([C@H](C)CO)C(=O)c2cccc(NC(=O)Nc3cccc4ccccc34)c2O[C@@H]1CN(C)Cc1ccc(-c2ccccc2)cc1	-19	/	61*
